Source: ChEMBL document CHEMBL1153793, “New pyridone, thioxopyridine, pyrazolopyridine and pyridine derivatives that modulate inflammatory mediators in stimulated RAW 264.7 murine macrophage” (Eur J Med Chem, 2009)
Active and inactive are the calls of the source. No cut-off for these calls is given here.

Assays:
RAW264.7 [1] = assay: Cytotoxicity against mouse RAW264.7 cells assessed as cell viability after 24 hrs by MTT assay; format: cell-based; settings: RAW264.7, 24 h, in the assay text read “MTT assay” for “ultra gel clot assay”
Outline: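 RAW 264.7 macrophages (5×10^4 cells/well) exposed 24 h at 37 °C to a range of compound concentrations, then read by MTT reduction to formazan, solubilised in acidic isopropanol. Viability expressed as mean % of untreated cells (n = 4); 1000 U/ml M-CSF as positive control. IC50 derived.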

RAW264.7 [2] = assay: Effect on mouse RAW264.7 cell function assessed as FITC-LPS binding to macrophage after 15 mins by fluorimetry; format: functional, cell-based
Outline: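 5×10^5 RAW 264.7 cells pre-incubated 15 min at 37 °C with compound in RPMI-1640 plus 10% FBS as the CD14/LBP source. FITC-LPS (200 ng/ml) then added for 1 h. After PBS wash, fluorescence read at ex 485/em 530 nm and median fluorescence intensity reported.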

RAW264.7 [3] = assay: Effect on inflammatory mediators in LPS-stimulated mouse RAW264.7 cells assessed as nitrite accumulation at 20% IC50 after 24 hrs by Griess assay; format: functional
RAW264.7 [4] = assay: Effect on inflammatory mediators in mouse RAW264.7 cells assessed as nitrite accumulation at 20% IC50 after 24 hrs by Griess assay; format: functional
RAW264.7 [5] = assay: Effect on inflammatory mediators in LPS-stimulated mouse RAW264.7 cells assessed as TNF-alpha accumulation at 20% IC50 after 24 hrs by ELISA; format: functional
RAW264.7 [6] = assay: Effect on inflammatory mediators in mouse RAW264.7 cells assessed as TNF-alpha accumulation at 20% IC50 after 24 hrs by ELISA; format: functional
RAW264.7 [7] = assay: Effect on inflammatory mediators in LPS-stimulated mouse RAW264.7 cells assessed as PGE2 accumulation at 20% IC50 after 24 hrs by ELISA; format: functional
RAW264.7 [8] = assay: Effect on inflammatory mediators in mouse RAW264.7 cells assessed as PGE2 accumulation at 20% IC50 after 24 hrs by ELISA; format: functional
RAW264.7 [9] = assay: Effect on inflammatory mediators in LPS-stimulated mouse RAW264.7 cells assessed as COX-2 accumulation at 20 uM after 24 hrs by dot immunoblotting; format: functional
Outline: (§1)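 Cells treated 24 h with 20 µM compound, with or without LPS (1 µg/ml). 20 µg soluble lysate protein dot-blotted onto nitrocellulose and probed with rabbit anti-mouse COX-2 or 5-LO, HRP anti-rabbit secondary and OPD colour. Intensity normalised to β-actin dots; four repeats.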

RAW264.7 [10] = assay: Effect on inflammatory mediators in mouse RAW264.7 cells assessed as COX-2 accumulation at 20 uM after 24 hrs by dot immunoblotting; format: functional; outline: as §1
RAW264.7 [11] = assay: Effect on inflammatory mediators in LPS-stimulated mouse RAW264.7 cells assessed as COX-2 accumulation at 20% IC50 after 24 hrs by dot immunoblotting; format: functional
Outline: (§2)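 20 µg lysate protein dot-blotted, probed with anti-mouse COX-2 or 5-LO, detected by HRP/OPD and normalised to β-actin.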

RAW264.7 [12] = assay: Effect on inflammatory mediators in mouse RAW264.7 cells assessed as COX-2 accumulation at 20% IC50 after 24 hrs by dot immunoblotting; format: functional; outline: as §2
RAW264.7 [13] = assay: Effect on inflammatory mediators in LPS-stimulated mouse RAW264.7 cells assessed as 5-LO accumulation at 20 uM after 24 hrs by dot immunoblotting; format: functional; outline: as §1
RAW264.7 [14] = assay: Effect on inflammatory mediators in mouse RAW264.7 cells assessed as 5-LO accumulation at 20 uM after 24 hrs by dot immunoblotting; format: functional; outline: as §1
RAW264.7 [15] = assay: Effect on inflammatory mediators in LPS-stimulated mouse RAW264.7 cells assessed as 5-LO accumulation at 20% IC50 after 24 hrs by dot immunoblotting; format: functional; outline: as §2
RAW264.7 [16] = assay: Effect on inflammatory mediators in mouse RAW264.7 cells assessed as 5-LO accumulation at 20% IC50 after 24 hrs by dot immunoblotting; format: functional; outline: as §2
[17] = Hydroxyl radical scavenging activity assessed as trolox equivalents at 1 uM by ORAC assay; format: functional
Outline: (§3)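 β-Phycoerythrin fluorescence decay followed kinetically for 2 h at 37 °C with 1 µM compound, against peroxyl and hydroxyl radicals. One ORAC unit = net protection given by 1.0 µM Trolox.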

[18] = Peroxyl radical scavenging activity assessed as trolox equivalents at 1 uM by ORAC assay; outline: as §3
[19] = Antioxidant activity assessed as superoxide radical scavenging activity; format: functional
Outline: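 Non-cellular assay; superoxide generated by oxidation of 50 µM hypoxanthine with 12 mU xanthine oxidase. Scavenging followed as the rate of nitroblue tetrazolium reduction to formazan. SC50 taken from dose-dependent curves of serial dilutions; superoxide dismutase as standard inhibitor.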

RAW264.7 [20] = assay: Induction of phagocytosis in mouse RAW264.7 cells assessed as phagocytic activity against FITC-zymosan after 1 hr by fluorimetry; format: functional, cell-based
Outline: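 Cells at 1×10^5/well in phenol red-free RPMI-1640 rested 24 h, then given compound for 1 h. FITC-zymosan added for a further 1 h; cells washed three times and lysed with Triton X-100. Fluorescence read at 485/530 nm and expressed relative to untreated cells (100%).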

Compound	IC50 (RAW264.7 [1]) [µM]	Activity (RAW264.7 [2])	Activity (RAW264.7 [3]) [nmol]	Activity (RAW264.7 [4]) [nmol]	Activity (RAW264.7 [5]) [pg]	Activity (RAW264.7 [6]) [pg]	Activity (RAW264.7 [7]) [pg]	Activity (RAW264.7 [8]) [pg]	Activity (RAW264.7 [9]) [%]	Activity (RAW264.7 [10]) [%]	Activity (RAW264.7 [11]) [%]	Activity (RAW264.7 [12]) [%]	Activity (RAW264.7 [13]) [%]	Activity (RAW264.7 [14]) [%]	Activity (RAW264.7 [15]) [%]	Activity (RAW264.7 [16]) [%]	Activity [17]	Activity [18]	SC50 [19] [µg/mL]	Activity (RAW264.7 [20])
CC(C)c1ccc(-c2cc(-c3ccc4c(c3)CCCC4)nc(Cl)c2C#N)cc1	8.4	inactive	611.68	439.13	5110.4	350.05	2870.25	45.39	80.1	28.7	80.1	28.7	94.6	29.5	94.6	29.5	1.1	0.92	> 100	
COc1ccc(-c2cc(-c3ccc4c(c3)CCCC4)nc(NCc3ccccc3)c2C#N)cc1OC	4.9	inactive	915.9	720.91	5520.55	2460.46	3010.66	31.29			99.2	46.3			94.7	30.2	3.54	2.95	38.4	inactive
CCOC(=O)COc1nc(-c2ccc3c(c2)CCCC3)cc(-c2ccc(OC)c(OC)c2)c1C#N	26.2		388.4	2.65	3945.11	66.57	2954.2	22.4			68.7	27.5			79.6	21.9	2.47	2.01	55.7	
CC(C)c1ccc(-c2cc(-c3ccc4c(c3)CCCC4)nc(OCC(=O)NN)c2C#N)cc1	27.7		596.4	440.24	5754.5	1364.75	3405.5	43.6			92.6	63.1			91.8	33.12	0.99	0.81	42.5	
CC(C)c1ccc(-c2cc(-c3ccc4c(c3)CCCC4)nc(OCC(=O)NCc3ccccc3)c2C#N)cc1	9.9		32.75	10.19	615.33	69.65	3260.2	48.15			20.1	20.6			61.7	21.7	3.44	2.22	24.6	Active
CCOC(=O)COc1nc(-c2ccc3c(c2)CCCC3)cc(-c2ccc(C(C)C)cc2)c1C#N	> 50	Active	110.54	3.19	2810.66	72.45	2870.5	50.5			31.3	18.7			38.7	11.9	1.05	2.36	81.4	Active
